The record followed here is ChEMBL document CHEMBL1641472, “Discovery of novel phenylpyridone derivatives as potent and selective MCH1R antagonists” (Bioorg Med Chem, 2011).

SMILES strings stand for the structures. The source made the active and inactive calls. The calls are words filed in the database; no cut-off is given here. Bounds are passed on as bounds.

Chain of Voltage-gated inwardly rectifying potassium channel KCNH2 (Q12809 whole entry): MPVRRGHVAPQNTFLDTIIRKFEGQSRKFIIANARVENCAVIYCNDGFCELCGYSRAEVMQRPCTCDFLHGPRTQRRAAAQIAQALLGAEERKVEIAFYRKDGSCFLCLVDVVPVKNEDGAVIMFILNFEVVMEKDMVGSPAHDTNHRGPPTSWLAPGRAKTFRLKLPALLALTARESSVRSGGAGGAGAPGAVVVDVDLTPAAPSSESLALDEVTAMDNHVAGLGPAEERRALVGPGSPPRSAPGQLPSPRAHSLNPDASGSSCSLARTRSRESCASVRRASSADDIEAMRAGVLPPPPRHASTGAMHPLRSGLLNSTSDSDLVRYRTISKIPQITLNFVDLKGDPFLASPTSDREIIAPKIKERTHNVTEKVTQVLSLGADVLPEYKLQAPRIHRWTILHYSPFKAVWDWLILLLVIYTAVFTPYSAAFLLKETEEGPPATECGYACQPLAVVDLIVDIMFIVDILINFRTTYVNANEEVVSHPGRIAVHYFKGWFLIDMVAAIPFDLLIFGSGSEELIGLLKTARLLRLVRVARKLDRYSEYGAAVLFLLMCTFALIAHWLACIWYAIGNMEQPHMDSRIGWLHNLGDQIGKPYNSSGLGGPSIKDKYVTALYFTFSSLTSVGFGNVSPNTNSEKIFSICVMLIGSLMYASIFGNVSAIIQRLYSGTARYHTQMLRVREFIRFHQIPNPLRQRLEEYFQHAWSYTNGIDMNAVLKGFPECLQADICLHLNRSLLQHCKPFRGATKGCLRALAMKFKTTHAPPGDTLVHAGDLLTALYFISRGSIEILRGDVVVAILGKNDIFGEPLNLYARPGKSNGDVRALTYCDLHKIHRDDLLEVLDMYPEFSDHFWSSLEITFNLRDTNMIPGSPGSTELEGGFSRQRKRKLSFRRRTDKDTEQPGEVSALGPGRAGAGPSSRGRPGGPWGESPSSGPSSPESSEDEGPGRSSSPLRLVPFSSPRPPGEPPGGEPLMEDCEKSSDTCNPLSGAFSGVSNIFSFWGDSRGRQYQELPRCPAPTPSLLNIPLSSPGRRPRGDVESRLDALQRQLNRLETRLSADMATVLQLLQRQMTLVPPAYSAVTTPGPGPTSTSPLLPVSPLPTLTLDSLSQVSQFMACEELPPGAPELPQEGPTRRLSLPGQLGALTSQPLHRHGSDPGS
T1 sequence (Q99705 whole entry): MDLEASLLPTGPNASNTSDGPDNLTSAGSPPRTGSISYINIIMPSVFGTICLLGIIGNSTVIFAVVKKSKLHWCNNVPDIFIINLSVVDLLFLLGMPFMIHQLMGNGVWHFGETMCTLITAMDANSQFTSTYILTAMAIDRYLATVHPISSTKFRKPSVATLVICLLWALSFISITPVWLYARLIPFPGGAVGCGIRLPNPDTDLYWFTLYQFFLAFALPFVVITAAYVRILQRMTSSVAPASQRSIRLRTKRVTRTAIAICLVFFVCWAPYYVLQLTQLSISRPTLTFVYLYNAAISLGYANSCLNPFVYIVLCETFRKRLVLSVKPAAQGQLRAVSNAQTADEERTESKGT

One series relates to Mus musculus. The series is described as follows: Antiobese effect in diet-induced obese C57BL/6 mouse model assessed as loss of body weight at 3 mg/kg, po QD for 1.5 months. The format is functional.
Conditions: not given
An outline of the steps: (§1)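 Established high-fat-fed DIO mice dosed orally once daily at 3, 10 or 30 mg/kg for 1.5 months, each dose given 1–2 h before dark period after daily food intake and body weight recording; body weight change at end of treatment versus vehicle controls, mean ± SEM.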
On to `O=c1cc(OCc2ccc(F)cc2)ccn1-c1ccc(OCCN2CCCC2)cc1`, for which the Activity came out at 4%.

Another series addresses T1, Melanin-concentrating hormone receptor 1 (Homo sapiens, UniProt Q99705). The series is described as follows: Antagonist activity at human MCHR1 expressed in CHO cells assessed as inhibition of MCH-induced intracellular calcium release by FLIPR assay. The format is functional, cell-based.
Conditions: not given
Put shortly:
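Agonist-induced intracellular calcium release measured by FLIPR in CHO cells stably expressing human MCH1R; antagonism taken as inhibition of the MCH-evoked signal.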
On the technique in general: Calcium flux is commonly read through the fluorescence of an indicator in the cells.
Broadly, the IC50 is the concentration needed to halve the response being measured. Regarding `O=c1cc(OCc2ccccc2)ccn1-c1ccc(OCCN2CCCCC2)cc1`, the IC50 was 19 nM.
Still for that read-out and setting: under `CCN(CC)CCOc1ccc(-n2ccc(OCc3ccccc3)cc2=O)cc1` stands 24 nM.
Regarding `CC(C)N(CCOc1ccc(-n2ccc(OCc3ccccc3)cc2=O)cc1)C(C)C`, the IC50 was 22 nM.
As to `O=c1cc(OCc2ccc3ccccc3c2)ccn1-c1ccc(OCCN2CCCC2)cc1`, the IC50 was determined as 175 nM.
In the case of `O=c1cc(OCc2cccc(F)c2)ccn1-c1ccc(OCCN2CCCC2)cc1`, the IC50 stood at 22 nM.
Regarding `O=c1cc(OCc2ccccc2F)ccn1-c1ccc(OCCN2CCCC2)cc1`, the IC50 was found to be 30 nM.
On the same count and under the same terms, as for `O=c1cc(OCc2ccc(C(F)(F)F)cc2)ccn1-c1ccc(OCCN2CCCC2)cc1`, the figure is 49 nM; as for `O=c1cc(OCc2ccc(F)cc2)ccn1-c1ccc(OCCN2CCCC2)cc1`, 23 nM; as for `CN1CCCC1COc1ccc(-n2ccc(OCc3ccccc3)cc2=O)cc1` (stereo not given), 23 nM.
`COc1ccc(COc2ccn(-c3ccc(OCCN4CCCC4)cc3)c(=O)c2)cc1`: the IC50 came to 11 nM.
Still for that read-out and setting: as for `O=c1cc(OCc2ccc(Cl)cc2)ccn1-c1ccc(OCCN2CCCC2)cc1`, the figure is 17 nM; as for `CN(C)CCOc1ccc(-n2ccc(OCc3ccccc3)cc2=O)cc1`, 18 nM; as for `O=c1cc(OCc2ccccc2)ccn1-c1ccc(OCCN2CCOCC2)cc1`, 34 nM.

The next series deals with Mus musculus. The series is described as follows: Suppression of spontaneous food intake in diet-induced obese C57BL/6 mouse model at 10 mg/kg, po after 24 hrs. The format is functional.
Conditions: not given
Put shortly:
(§2)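 Established DIO mice on high-fat diet given a single oral dose (3, 10, 30 mg/kg) 1–2 h before dark onset, after recording daily intake and body weight; food intake measured 24 h post-dose versus vehicle group.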
`O=c1cc(OCc2ccc(F)cc2)ccn1-c1ccc(OCCN2CCCC2)cc1` came in with an Activity of 13%.

Another series relates to Mus musculus. The series is described as follows: Suppression of spontaneous food intake in diet-induced obese C57BL/6 mouse model at 30 mg/kg, po after 24 hrs.
Conditions: not given
Format: functional. Put shortly:
as §2
Take `CN(C)CC1CCc2cc(NC(=O)c3ccc(-c4ccc(F)cc4)cc3)ccc2C1` (stereo not given): the result was Active.
On the same count and under the same terms, as for `O=c1cc(OCc2ccc(F)cc2)ccn1-c1ccc(OCCN2CCCC2)cc1`, the figure is 19%.

Test system in the next series: not listed separately
Briefly: Drug level in Sprague-Dawley rat cerebrospinal fluid at 10 mg/kg, po after 2 hrs. Format: ADME, organism-based. More on the design: dose 10 mg/kg, route oral. Particulars: read-out: Drug uptake.
Take `O=c1cc(OCc2ccc(F)cc2)ccn1-c1ccc(OCCN2CCCC2)cc1`: the concentration at 2 h is 55 nM.
Same read-out and setting: as for `O=c1cc(OCc2ccc(Cl)cc2)ccn1-c1ccc(OCCN2CCCC2)cc1`, the figure is 10 nM.

Test system in another series: not listed separately
The series is described as follows: Ratio of drug level in brain to plasma in Sprague-Dawley rat plasma at 10 mg/kg, po after 2 hrs. On the set-up: dose 10 mg/kg, route oral. Format: ADME, organism-based.
Conditions: not given
What is called Kp is the ratio of the level in a tissue or fluid to that in plasma or blood. On to `O=c1cc(OCc2ccccc2)ccn1-c1ccc(OCCN2CCCCC2)cc1`, for which the concentration ratio (Kp) at 2 h turned out to be 3.8.
For `O=c1cc(OCc2ccc(F)cc2)ccn1-c1ccc(OCCN2CCCC2)cc1`, the Kp at 2 h was 2.4.
On the same count and under the same terms, as for `O=c1cc(OCc2ccc(Cl)cc2)ccn1-c1ccc(OCCN2CCCC2)cc1`, the figure is 3.6.

Test system in another series: not listed separately
The series is described as follows: Drug level in Sprague-Dawley rat plasma at 10 mg/kg, po after 2 hrs. The format is ADME, organism-based. More on the design: dose 10 mg/kg, route oral. Particulars: read-out: Drug uptake.
Turning to `O=c1cc(OCc2ccccc2)ccn1-c1ccc(OCCN2CCCCC2)cc1`, the concentration at 2 h was found to be 200 nM.
For the compound `O=c1cc(OCc2ccc(F)cc2)ccn1-c1ccc(OCCN2CCCC2)cc1`, the concentration at 2 h is 1000 nM.
For `O=c1cc(OCc2ccc(Cl)cc2)ccn1-c1ccc(OCCN2CCCC2)cc1`, the concentration at 2 h came out at 470 nM.

A further series concerns Mus musculus. The series is described as follows: Antiobese effect in diet-induced obese C57BL/6 mouse model assessed as loss of body weight at 30 mg/kg, po QD for 1.5 months. Format: functional.
Conditions: not given
Put shortly:
as §1
As for `O=c1cc(OCc2ccc(F)cc2)ccn1-c1ccc(OCCN2CCCC2)cc1`, the Activity stood at 21%.

A further series has as its system Mus musculus. The series is described as follows: Suppression of spontaneous food intake in diet-induced obese C57BL/6 mouse model at 3 mg/kg, po after 24 hrs. Format: functional.
Conditions: not given
Put shortly:
as §2
On to `O=c1cc(OCc2ccc(F)cc2)ccn1-c1ccc(OCCN2CCCC2)cc1`, for which the Activity is 6%.

In a further series the test system is Mus musculus. The series is described as follows: Suppression of spontaneous food intake in diet-induced obese C57BL/6 mouse model treated orally chronic administration QD for 1.5 months after 24 hrs. Format: functional, organism-based.
Conditions: not given
As to `O=c1cc(OCc2ccc(F)cc2)ccn1-c1ccc(OCCN2CCCC2)cc1`, the Activity entry is “Dose-dependent effect”.

The test system of a further series is Mus musculus. The series is described as follows: Suppression of spontaneous food intake in diet-induced obese C57BL/6 mouse model treated orally after 24 hrs.
Conditions: not given
Format: functional, organism-based. Put shortly: as §2
In the case of `O=c1cc(OCc2ccc(F)cc2)ccn1-c1ccc(OCCN2CCCC2)cc1`, the Activity result was “Dose-dependent effect”.

In another series the target is T1, Melanin-concentrating hormone receptor 1. The series is described as follows: Displacement of [125I]MCH from human MCHR1 expressed in CHO cells by competition binding assay. The format is cell-based.
Conditions: not given
An outline of the steps:
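Competition binding against [¹²⁵I]-MCH radioligand on membranes from CHO cells expressing human MCH1R; IC50 values are means of two experiments.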
In general terms: Displacement assays read how much labelled ligand stays bound in the presence of the test substance.
In turn, `CCN(CC)CCOc1ccc(-n2ccc(OCc3ccccc3)cc2=O)cc1` yielded an IC50 of 6.6 nM.
Same read-out and setting: as for `O=c1cc(OCc2ccccc2Cl)ccn1-c1ccc(OCCN2CCCC2)cc1`, the figure is 12 nM.
As to `CC(C)N(CCOc1ccc(-n2ccc(OCc3ccccc3)cc2=O)cc1)C(C)C`, the IC50 stood at 5.1 nM.
Take `O=c1cc(OCc2ccc3ccccc3c2)ccn1-c1ccc(OCCN2CCCC2)cc1`: the IC50 amounted to 7.7 nM.
Take `O=c1cc(OCc2cccc(F)c2)ccn1-c1ccc(OCCN2CCCC2)cc1`: the half-inhibitory concentration (IC50) was 5.9 nM.
Still for that read-out and setting: under `O=c1cc(OCc2ccccc2F)ccn1-c1ccc(OCCN2CCCC2)cc1` stands 8.7 nM.
The same measure, in the same setting: as for `CCN(CC)CCN(C)c1ccc(-n2ccc(OCc3ccccc3)cc2=O)cc1`, the figure is 16 nM; as for `O=c1cc(-c2ccc(F)cc2)ccn1-c1ccc(OCCN2CCCCC2)cc1`, more than 1000 nM.
`O=c1cc(OCc2ccc(C(F)(F)F)cc2)ccn1-c1ccc(OCCN2CCCC2)cc1` returned a half-maximal inhibitory concentration (IC50) of 6.7 nM.
Compound `O=c1cc(OCCOc2ccc(F)cc2)ccn1-c1ccc(OCCN2CCCC2)cc1` registered an IC50 of 150 nM.
Turning to `CN(C)CC(C)(C)Oc1ccc(-n2ccc(OCc3ccccc3)cc2=O)cc1`, the IC50 came to 180 nM.
Compound `CN1CCC(Oc2ccc(-n3ccc(OCc4ccccc4)cc3=O)cc2)C1` (stereo not given) returned an IC50 of 18 nM.
Turning to `CN1CCCC1COc1ccc(-n2ccc(OCc3ccccc3)cc2=O)cc1` (stereo not given), the IC50 worked out at 12 nM.
For `O=c1cc(OCc2ccc(-c3ccccc3)cc2)ccn1-c1ccc(OCCN2CCCC2)cc1`, the IC50 came to 640 nM.
Same read-out and setting: under `CC(CN(C)C)Oc1ccc(-n2ccc(OCc3ccccc3)cc2=O)cc1` (stereo not given) stands 51 nM; under `CN1CCCCC1COc1ccc(-n2ccc(OCc3ccccc3)cc2=O)cc1` (stereo not given), 18 nM; under `O=c1cc(OCc2ccc(Cl)cc2)ccn1-c1ccc(OCCN2CCCC2)cc1`, 1.4 nM.
The same measure, in the same setting: under `O=c1cc(OCCc2ccc(F)cc2)ccn1-c1ccc(OCCN2CCCC2)cc1` stands 650 nM; under `O=c1cc(OCc2ccccc2)ccn1-c1ccc(OCCN2CCOCC2)cc1`, 24 nM; under `O=c1cc(Oc2ccc(F)cc2)ccn1-c1ccc(OCCN2CCCCC2)cc1`, more than 1000 nM.
`CCN(CC)CCN(C(=O)OC)c1ccc(-n2ccc(OCc3ccccc3)cc2=O)cc1`: the IC50 was more than 1000 nM.

Another series has as its target Voltage-gated inwardly rectifying potassium channel KCNH2 (Homo sapiens, UniProt Q12809). Briefly: Displacement of [35S]N-[(4R)-10-[(2R)-6-cyano-1,2,3,4-tetrahydro-2-naphthyl]-3,4-dihydro-4-hydroxyspiro[2H-1-benzopyran-2,40-piperidin]-6-yl]methanesulfonamide from human ERG expressed in HEK293 cells.
Conditions: not given
Regarding `CCN(CC)CCOc1ccc(-n2ccc(OCc3ccccc3)cc2=O)cc1`, the IC50 was found to be 9800 nM.
On the same count and under the same terms, as for `O=c1cc(OCc2ccccc2F)ccn1-c1ccc(OCCN2CCCC2)cc1`, the figure is 4300 nM.
`CCN(CC)CCN(C)c1ccc(-n2ccc(OCc3ccccc3)cc2=O)cc1` displayed an IC50 of 1700 nM.
With `CN1CCC(Oc2ccc(-n3ccc(OCc4ccccc4)cc3=O)cc2)C1` (stereo not given), the IC50 was more than 10000 nM.
`CN(C)CCOc1ccc(-n2ccc(OCc3ccccc3)cc2=O)cc1` showed an IC50 of more than 10000 nM.
The same measure, in the same setting: under `O=c1cc(OCc2ccccc2)ccn1-c1ccc(OCCN2CCOCC2)cc1` stands more than 10000 nM.

The subject of the next series is Brain. Briefly: Drug level in Sprague-Dawley rat brain measured per gram of tissue at 10 mg/kg, po after 2 hrs. The format is ADME, organism-based. More on the design: dose 10 mg/kg, route oral. To be noted: in vivo.
With `O=c1cc(OCc2ccccc2)ccn1-c1ccc(OCCN2CCCCC2)cc1`, the Drug uptake is 0.76 nmol/g.
The compound `O=c1cc(OCc2ccc(F)cc2)ccn1-c1ccc(OCCN2CCCC2)cc1` showed a Drug uptake of 2.4 nmol/g.
The same measure, in the same setting: as for `O=c1cc(OCc2ccc(Cl)cc2)ccn1-c1ccc(OCCN2CCCC2)cc1`, the figure is 1.67 nmol/g.

In a further series the test system is Mus musculus. Briefly: Antiobese effect in diet-induced obese C57BL/6 mouse model assessed as loss of body weight at 10 mg/kg, po QD for 1.5 months. Format: functional.
Conditions: not given
Put shortly:
as §1
As for `O=c1cc(OCc2ccc(F)cc2)ccn1-c1ccc(OCCN2CCCC2)cc1`, the Activity worked out at 11%.
